Source: ChEMBL document CHEMBL4145447, “4-arylamidobenzyl substituted 5-bromomethylene-2(5H)-furanones for chronic bacterial infection” (Eur J Med Chem, 2018)
Activity calls are given as the source filed them. No cut-off for these calls is given here.

Tests used:
[1] = system: Pseudomonas aeruginosa PAO1; test: Inhibition of Pseudomonas aeruginosa PAO1 GFP-fused quorum sensing rhlA at 10 uM measured every 15 mins up to 12 hrs by GFP reporter gene assay relative to control
How it was run: (§1)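 GFP reporter strains of P. aeruginosa PAO1 (lasB-, rhlA- or pqsA-promoter fused to unstable gfp(ASV)) grown overnight in LB at 37 °C, 200 rpm, 18 h, then diluted 1:100. Culture mixed 1:1 with compound diluted in LB from 10 mM DMSO stock (0.1% DMSO final). Fluorescence (ex 485/em 528 nm) read every 15 min at 37 °C for ≥12 h.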

[2] = target: T1, Anthranilate--CoA ligase (Pseudomonas aeruginosa (strain ATCC 15692 / DSM 22644 / CIP 104116 /JCM 14847 / LMG 12228 / 1C / PRS 101 / PAO1)) (UniProt Q9I4X3); test: Inhibition of Pseudomonas aeruginosa PAO1 GFP-fused quorum sensing pqsA at 10 uM measured every 15 mins up to 12 hrs by GFP reporter gene assay relative to control; how it was run: as §1
T1 sequence (whole entry): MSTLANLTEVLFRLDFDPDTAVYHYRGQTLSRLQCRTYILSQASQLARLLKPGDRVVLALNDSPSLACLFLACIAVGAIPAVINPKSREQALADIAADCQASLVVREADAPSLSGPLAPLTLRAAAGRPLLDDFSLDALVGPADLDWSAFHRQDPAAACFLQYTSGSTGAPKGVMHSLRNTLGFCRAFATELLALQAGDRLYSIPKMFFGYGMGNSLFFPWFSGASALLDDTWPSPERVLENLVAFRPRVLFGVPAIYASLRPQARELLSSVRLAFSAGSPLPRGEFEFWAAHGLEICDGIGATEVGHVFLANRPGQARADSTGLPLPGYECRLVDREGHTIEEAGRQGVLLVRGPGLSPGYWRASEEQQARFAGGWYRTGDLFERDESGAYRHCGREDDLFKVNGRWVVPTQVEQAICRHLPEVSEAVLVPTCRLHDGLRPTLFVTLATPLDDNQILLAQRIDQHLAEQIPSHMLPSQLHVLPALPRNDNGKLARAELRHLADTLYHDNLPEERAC

RAW264.7 [3] = test: Anti-inflammatory activity in mouse RAW264.7 cells assessed as inhibition of LPS-induced TNF-alpha production by measuring TNF-alpha level at 10 uM preincubated for 2 hrs followed by LPS stimulation and measured after 12 hrs by ELISA (reference value: 21561.3 +/- 857 pg/ml); assay type: functional
[4] = target: T2, Peroxisome proliferator-activated receptor gamma (Mus musculus) (UniProt P37238); test: Agonist activity at PPARgamma in mouse RAW264.7 cells assessed as inhibition of LPS-induced ERk1/2 phosphorylation at Thr202/Tyr204 residues at 10 uM preincubated for 1 hr followed by LPS stimulation and measured after 4 hrs in presence of PPARgamma antagonist GW9662 by Western blot analysis; assay type: cell-based
T2 sequence (whole entry): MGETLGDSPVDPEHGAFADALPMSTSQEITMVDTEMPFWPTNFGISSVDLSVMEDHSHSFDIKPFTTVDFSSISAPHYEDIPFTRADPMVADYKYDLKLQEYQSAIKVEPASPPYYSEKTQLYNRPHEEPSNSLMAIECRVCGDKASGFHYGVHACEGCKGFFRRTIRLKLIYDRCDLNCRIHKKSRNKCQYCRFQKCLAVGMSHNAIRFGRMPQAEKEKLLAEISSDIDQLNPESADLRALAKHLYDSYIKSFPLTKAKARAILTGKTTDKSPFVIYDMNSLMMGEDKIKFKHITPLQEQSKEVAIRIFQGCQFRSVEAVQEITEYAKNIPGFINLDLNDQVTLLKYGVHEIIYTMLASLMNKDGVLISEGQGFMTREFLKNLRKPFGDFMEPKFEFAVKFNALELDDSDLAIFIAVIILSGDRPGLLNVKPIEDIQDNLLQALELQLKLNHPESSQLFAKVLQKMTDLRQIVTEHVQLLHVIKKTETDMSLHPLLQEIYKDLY
How it was run: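 Western blot: RAW264.7 cells (2 × 10^6/well) pretreated 1 h with compound (10 µM), antagonist GW9662 (5 µM) where stated, then LPS 500 ng/mL for 4 h. Lysis on ice with PMSF, BCA-normalised protein on SDS gels, PVDF transfer, milk block, phospho- and total-protein primary antibodies, HRP secondary, ECL detection. Densitometry normalised to internal control; n = 3.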

[5] = target: T1, Anthranilate--CoA ligase (Pseudomonas aeruginosa (strain ATCC 15692 / DSM 22644 / CIP 104116 /JCM 14847 / LMG 12228 / 1C / PRS 101 / PAO1)); test: Inhibition of Pseudomonas aeruginosa PAO1 GFP-fused quorum sensing pqsA measured every 15 mins up to 12 hrs by GFP reporter gene assay; how it was run: as §1
Mus musculus [6] = test: Anti-inflammatory activity in LPS-induced sepsis shock mouse model assessed as survival rate at 20 mg/kg, iv pretreated daily for 5 days followed LPS treatment on day 5 at 1 hr post last dose and measured after 7 days relative to control; assay type: functional
How it was run: (§2)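 Male SPF mice, randomly grouped, dosed i.v. with compound dissolved in DMSO and diluted in physiological saline; vehicle group given a similar volume. LPS was injected on day 5, 1 h after the last administration. Survival was recorded every 12 h for 7 days after LPS, with 11 animals per group per figure legend.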

Mus musculus [7] = test: Anti-inflammatory activity in LPS-induced sepsis shock mouse model assessed as survival rate at 5 mg/kg, iv pretreated daily for 5 days followed LPS treatment on day 5 at 1 hr post last dose and measured after 7 days relative to control; assay type: functional; how it was run: as §2
RAW264.7 [8] = test: Anti-inflammatory activity in mouse RAW264.7 cells assessed as inhibition of LPS-induced IL-6 production by measuring IL-6 level at 10 uM preincubated for 2 hrs followed by LPS stimulation and measured after 24 hrs by ELISA (reference value: 407.6 +/- 16.7 pg/ml)
[9] = target: T1, Anthranilate--CoA ligase (Pseudomonas aeruginosa (strain ATCC 15692 / DSM 22644 / CIP 104116 /JCM 14847 / LMG 12228 / 1C / PRS 101 / PAO1)); test: Inhibition of Pseudomonas aeruginosa PAO1 GFP-fused quorum sensing pqsA at 5 to 100 uM measured every 15 mins up to 12 hrs by GFP reporter gene assay; how it was run: as §1

| SMILES | inhibition [1] | inhibition [2] | Activity (RAW264.7 [3]) | inhibition [4] | inhibition [5] | survival at 20 mg/kg (Mus musculus [6]) | survival at 5 mg/kg (Mus musculus [7]) | Activity (RAW264.7 [8]) | inhibition [9] |
| --- | --- | --- | --- | --- | --- | --- | --- | --- | --- |
| O=C(Cc1ccc(F)cc1)Nc1ccc(CC2=CC(=O)OC2=CBr)cc1 | 14.7% | 50.3% | 13362.7 pg/mL | inactive | Dose-dependent effect | 45.5% | 36.5% | 145.2 pg/mL | – |
| O=C(C=Cc1ccccc1)Nc1ccc(CC2=CC(=O)O/C2=C/Br)cc1 | 12% | 23.1% | 15037.3 pg/mL | inactive | – | – | – | 158.2 pg/mL | inactive |
